{"source": "paper PMC11571001", "about": "(ACS Medicinal Chemistry Letters, 2024)", "key": {"HeLa cells": {"tested_on": "HeLa cells", "assay": "Cellular ADP-ribosylation in H2O2-stimulated HeLa cells", "assay_type": "cell-based, human", "settings": "H2O2 1 mM, inhibitor 100 μM, 20 minutes", "in_short": "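HeLa cells were stimulated with H2O2 and treated without or with test compound at 100 μM. Cellular ADP-ribosylation was imaged by confocal microscopy using an AF1521 macrodomain-based pan-ADPr binding reagent. Lysates were immunoblotted with the same pan-ADPr reagent, with anti-GAPDH as loading control. Densitometry was normalized to loading controls, and significance was reported as p < 0.05 and p < 0.01.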"}, "full-length human PARP2": {"biological_target": "full-length human PARP2 (Homo sapiens, UniProt Q9UGN5)", "sequence (Q9UGN5 whole entry)": "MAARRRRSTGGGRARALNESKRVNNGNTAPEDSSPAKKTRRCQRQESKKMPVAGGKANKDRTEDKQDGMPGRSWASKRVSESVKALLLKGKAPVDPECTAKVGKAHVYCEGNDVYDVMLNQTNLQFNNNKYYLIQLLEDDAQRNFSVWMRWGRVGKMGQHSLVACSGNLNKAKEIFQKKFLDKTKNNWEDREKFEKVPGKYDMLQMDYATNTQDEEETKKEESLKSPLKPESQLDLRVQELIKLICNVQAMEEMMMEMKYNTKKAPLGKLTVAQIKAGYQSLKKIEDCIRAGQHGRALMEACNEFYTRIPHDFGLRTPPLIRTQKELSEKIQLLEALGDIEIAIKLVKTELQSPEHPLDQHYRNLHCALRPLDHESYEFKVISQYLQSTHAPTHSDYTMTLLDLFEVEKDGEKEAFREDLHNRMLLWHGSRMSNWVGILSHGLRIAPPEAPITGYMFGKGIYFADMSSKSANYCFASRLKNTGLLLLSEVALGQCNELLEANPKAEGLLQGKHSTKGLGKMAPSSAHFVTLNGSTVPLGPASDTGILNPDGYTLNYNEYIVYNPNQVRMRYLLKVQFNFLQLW", "assay": "PARP2 auto-poly-ADP-ribosylation, immunoblot with anti-PAR antibody", "assay_type": "biochemical", "settings": "compound 100 μM, 300 μM NAD+", "in_short": "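Full-length human enzyme was recombinantly expressed in and purified from bacteria. Auto-PARylation was run in the absence and presence of test compound at 100 μM. Immunoblots were probed with anti-PAR antibody and band signal was quantified.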"}, "[1]": {"biological_target": "catalytic domain of human PARP5a (Homo sapiens, UniProt O95271)", "sequence (O95271 1112-1317)": "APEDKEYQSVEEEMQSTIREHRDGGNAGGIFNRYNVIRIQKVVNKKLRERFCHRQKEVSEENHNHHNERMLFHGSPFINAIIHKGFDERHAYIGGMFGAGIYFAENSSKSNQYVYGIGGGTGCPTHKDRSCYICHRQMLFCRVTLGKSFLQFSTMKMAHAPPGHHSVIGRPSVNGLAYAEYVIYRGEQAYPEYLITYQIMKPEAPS", "assay": "PARP5a auto-ADP-ribosylation, immunoblot with pan-ADPr binding reagent", "assay_type": "biochemical", "settings": "compound 100 μM, 300 μM NAD+"}, "[2]": {"biological_target": "T1, catalytic domain of human PARP10 (Homo sapiens, UniProt Q53GL7)", "T1 sequence (Q53GL7 806-1025 limits assumed)": "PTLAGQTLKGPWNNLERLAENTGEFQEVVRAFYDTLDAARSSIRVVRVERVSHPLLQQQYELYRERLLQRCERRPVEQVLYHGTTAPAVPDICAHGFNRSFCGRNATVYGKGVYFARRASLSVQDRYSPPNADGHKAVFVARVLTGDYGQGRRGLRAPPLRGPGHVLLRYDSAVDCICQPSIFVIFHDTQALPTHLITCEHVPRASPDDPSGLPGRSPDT", "assay": "PARP10 auto-ADP-ribosylation", "assay_type": "biochemical", "settings": "compound 100 μM; 300 μM NAD+; pan-ADPr binding reagent immunoblot"}, "[3]": {"tested_on": "HAP1 wild-type cell lysates", "assay": "Protein ADP-ribosylation in HAP1 wild-type cell lysates, immunoblot", "assay_type": "biochemical, human", "settings": "compound 100 μM; 600 μM NAD+; olaparib 100 μM as control"}, "[4]": {"tested_on": "HAP1/PARP1-knockout cell lysates", "assay": "Protein ADP-ribosylation in HAP1/PARP1-KO cell lysates, immunoblot", "assay_type": "biochemical, human", "settings": "compound 100 μM; 600 μM NAD+; olaparib 100 μM as control"}}, "note": "“Also recorded” adds a separate entry of the source.", "data": [{"smiles": "O=C(c1cc(Cc2n[nH]c(=O)c3ccccc23)ccc1F)N1CCN(C(=O)C2CC2)CC1", "note": "[olaparib, reference compound]", "values": [{"measurement": "effect on cellular ADP-ribosylation triggered by H2O2", "setting": "HeLa cells", "value": "largely suppressed"}]}, {"smiles": "CC(=O)c1cccc([C@H](C)Oc2ccccc2C(N)=O)c1", "note": "[compound 5]", "values": [{"measurement": "inhibition of PARP2-catalyzed auto-modification (PARylation)", "setting": "full-length human PARP2", "value": "reduced inhibition activities"}]}, {"smiles": "CC(=O)c1cccc(COc2ccccc2C(N)=O)c1", "note": "[compound 3]", "values": [{"measurement": "inhibition of PARP2-catalyzed auto-modification (PARylation)", "setting": "full-length human PARP2", "value": "functions as an inhibitor for PARP2; also recorded: significantly inhibit"}, {"measurement": "inhibition of PARP5a-catalyzed auto-ADP-ribosylation", "setting": "[1]", "value": "significantly decreased levels of ADP-ribosylation"}, {"measurement": "inhibition of PARP10-catalyzed auto-ADP-ribosylation", "setting": "[2]", "value": "significantly decreased levels of ADP-ribosylation"}, {"measurement": "inhibition of protein ADP-ribosylation in HAP1-WT cell lysates", "setting": "[3]", "value": "significantly higher than those of olaparib-treated ones"}, {"measurement": "inhibition of protein ADP-ribosylation in HAP1/PARP1-KO cell lysates", "setting": "[4]", "value": "no significant differences to those of olaparib-treated ones and non-modified controls"}]}, {"smiles": "CC(=O)c1cccc([C@@H](C)Oc2ccccc2C(N)=O)c1", "note": "[compound 4]", "values": [{"measurement": "inhibition of PARP2-catalyzed auto-modification (PARylation)", "setting": "full-length human PARP2", "value": "reduced inhibition activities"}]}, {"smiles": "CC(=O)c1cccc(CCCOc2ccccc2C(N)=O)c1", "note": "[compound 9]", "values": [{"measurement": "inhibition of PARP2-catalyzed auto-modification (PARylation)", "setting": "full-length human PARP2", "value": "reduced inhibition activities"}]}, {"smiles": "CC(=O)c1cccc(CCOc2ccccc2C(N)=O)c1", "note": "[compound 7]", "values": [{"measurement": "effect on cellular ADP-ribosylation triggered by H2O2", "setting": "HeLa cells", "value": "no significant impact"}]}, {"smiles": "CC(=O)c1cccc(CCOc2ccc(F)cc2C(N)=O)c1", "note": "[compound 8]", "values": [{"measurement": "effect on cellular ADP-ribosylation triggered by H2O2", "setting": "HeLa cells", "value": "no significant impact"}]}]}
